Results as given in ChEMBL document CHEMBL1151848, “Aryl nucleoside H-phosphonates. Part 16: synthesis and anti-HIV-1 activity of di-aryl nucleoside phosphotriesters” (Bioorg Med Chem, 2009).

What was measured:
[1] = Chemical stability assessed as enzymatic hydrolysis half life in RPMI-1640 culture medium containing heat non-inactivated fetal bovine serum by HPLC analysis; assay type: physicochemical; conditions: cattle
Outline: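 Enzymatic hydrolysis by phosphoesterases was followed in RPMI-1640 containing heat non-inactivated FBS (RPMI/FBS 9:1, v/v).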

[2] = Chemical stability in RPMI-1640 culture medium at 2 uM up to 6 days by HPLC analysis; assay type: physicochemical; conditions: 144 h

Q: For `Cc1ccc(OP(=O)(O)OC[C@H]2O[C@@H](n3cc(C)c(=O)[nH]c3=O)C[C@@H]2N=[N+]=[N-])cn1`, which half-life [1] is on record?
A: Its half-life is 28.9 h.

Q: What about the Stability [2] of the same molecule?
A: Its Stability is “Stable”.

Q: With `Cc1cn([C@H]2C[C@H](N=[N+]=[N-])[C@@H](COP(=O)(O)Oc3ccc(Cl)cc3Cl)O2)c(=O)[nH]c1=O` as the molecule, how does the half-life [1] read?
A: The half-life was 3.03 h.

Q: And the Stability [2]?
A: Its Stability is “Stable”.

Q: With `Nc1ncnc2c1ncn2[C@H]1CC[C@@H](COP(=O)(O)Oc2ccccc2)O1` as the molecule, how does the half-life [1] read?
A: Its half-life is 36.1 h.

Q: What about the Stability [2] of the same molecule?
A: Its Stability is “Stable”.

Q: Which half-life [1] does the source give for `O=c1ccn([C@H]2CC[C@@H](COP(=O)(O)Oc3ccccc3)O2)c(=O)[nH]1` here?
A: The half-life was 25.1 h.

Q: What about the Stability [2] of the same molecule?
A: The Stability was “Stable”.

Q: What does the source list for `Nc1ncnc2c1ncn2[C@H]1CC[C@@H](COP(=O)(O)Oc2cccnc2)O1`?
A: half-life [1]: 64.2 h; Stability [2]: Stable

Q: With `Cc1cn([C@H]2C[C@H](N=[N+]=[N-])[C@@H](COP(=O)(O)Oc3ccc(Cl)cc3)O2)c(=O)[nH]c1=O` as the molecule, how does the half-life [1] read?
A: Its half-life is 5.5 h.

Q: What about the Stability [2] of the same molecule?
A: Its Stability is “Stable”.
